# Screens as filed in PubChem BioAssay.
# PGC1a acetyl inh = lowers PGC1a acetylation signal in U2OS cells. AlphaScreen anti-acetyl-lysine; with virally co-expressed GCN5 acetyltransferase. inhibition, % at 15.6 µM. 350,000 tested, 0.17% active. AID 651687;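 active = every replicate shows inhibition of at least 40%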
# S100A4 MyoIIA = inhibitors of human S100A4 binding to myosin IIA peptide. P26447. S100A4/TAMRA-MyoIIA peptide fluorescence polarization. inhibition, % at 10.7 µM. 360,000 tested, 0.14% active. AID 652163;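 active = mean inhibition of at least 70% across replicates, with every replicate also reaching that level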
# Target sequence (P26447 whole entry, looked up): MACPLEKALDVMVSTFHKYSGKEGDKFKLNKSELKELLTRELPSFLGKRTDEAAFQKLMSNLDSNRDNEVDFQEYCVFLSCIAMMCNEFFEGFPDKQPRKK
#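 Test system – S100A4 monomer (human) · Compound – single-point compound testing · Schedule – 5 min incubation before reading · Probe or stimulus – TAMRA-labelled myosin IIA heavy-chain peptide probe, 5 nM · Benchmarks – neutral control DMSO, positive control TFP · Medium – Calcium-containing HEPES buffer, pH 7.2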
# Statin myotox sup = suppressors of simvastatin-induced myotoxicity in C2C12 myotubes | 330,000 tested, 0.78% active | AID 602340 | rescue of ATP level, % at 7.49 µM | ATP luminescence, 48 h; scaled: DMSO 0, geranylgeraniol control 100;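 active = mean ATP rescue above about 67%, or every replicate alone reaching that limit, limit read from the data, passing the limit was not always enough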;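 also: myotubes were challenged with 10 µM simvastatin during compound exposure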
# SIRT5 block = sirtuin-5 (human) deacylase inhibition; Q9NXA8; Purified SirT5, succinyl-peptide AMC, trypsin-coupled fluorescence; inhibition, % at 15 µM; 330,000 tested, 1.1% active; in the data active = inhibition above about 15%
# Target sequence (Q9NXA8 whole entry, looked up): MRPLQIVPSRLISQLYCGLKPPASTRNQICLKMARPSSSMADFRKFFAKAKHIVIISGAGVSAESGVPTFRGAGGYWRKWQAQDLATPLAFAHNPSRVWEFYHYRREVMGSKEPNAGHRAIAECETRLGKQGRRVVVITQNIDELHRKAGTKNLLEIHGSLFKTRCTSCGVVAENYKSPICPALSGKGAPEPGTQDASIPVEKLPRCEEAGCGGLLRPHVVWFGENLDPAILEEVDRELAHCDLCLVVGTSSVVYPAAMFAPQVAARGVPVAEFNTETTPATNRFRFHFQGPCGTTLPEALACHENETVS
# Ecoli rRNA inh = selective bacterial rRNA inhibition in E. coli; GFP signal change (wild-type ribosome), % (test concentration not listed); 350,000 tested, 1.6% active; AID 720706; E. coli WT GFP vs humanized-ribosome RFP mutants, fluorescence, 24 h; hits give low values; DMSO median 0, no signal -100;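 active = significant combined selectivity score with lowered wild-type GFP, culture density cut under 30%, mutant RFP and density less affected; inactive = any of these conditions unmet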
# Cneo AK release = causes C. neoformans cell lysis. adenylate kinase release luminescence, 4 h; normalised: neutral wells 0, clomiphene wells 100. 360,000 tested, 0.2% active. lysis activity, % at 15 µM;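 active = mean lysis activity across replicates of at least 80%, whatever share of replicates individually reach that level; inactive = mean lysis activity below 80%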
#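 Assay system: Cryptococcus neoformans yeast cells / Dosing: single-point compound dose / Timing: 4 h at 37 °C static, read 1 h later / Measured by: luminescence of released adenylate kinase using an AK detection reagent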
# Numbers stand for hits; – = inactive; · = not tested or not shown. The list is not random: actives were taken first. Their share in the collection is about 3%.
SMILES,PGC1a acetyl inh,S100A4 MyoIIA,Statin myotox sup,SIRT5 block,Ecoli rRNA inh,Cneo AK release
COc1ccc(NC(=O)N[C@@H](CCSC)C(=O)O)cc1OC,–,–,–,19.1,–,–
CCCN(C)C[C@H]1OCCCC[C@@H](C)Oc2ccc(NC(=O)c3ccncc3)cc2C(=O)N([C@@H](C)CO)C[C@H]1C,–,·,–,·,–,·
CC(C)CC#Cc1ccc([C@@H]2[C@H]3CN(C(=O)Nc4cc(F)ccc4F)CC(=O)N3[C@H]2CO)cc1,–,–,·,16.6,–,·
O=C(CCCN1Cc2ccccc2C1)c1ccc(F)cc1,–,–,–,–,–,–
O=C(Nc1ccccc1C(=O)N1CCOCC1)c1ccc(F)cc1,–,·,86,·,·,–
C[C@H]1CN([C@@H](C)CO)C(=O)Cc2cc(NC(=O)Nc3cccc4ccccc34)ccc2O[C@@H]1CN(C)Cc1ccc(Cl)c(Cl)c1,–,–,–,15.8,–,–
C[C@@H]1CN([C@@H](C)CO)C(=O)c2cc(NS(=O)(=O)c3ccc(F)cc3)ccc2O[C@@H](C)CCCCO[C@@H]1CN(C)Cc1ccncc1,–,–,·,–,–,–
O=C(Nc1ccc(F)cc1F)Nc1sccc1-c1nc2ccccc2s1,–,–,–,–,-22,·
COc1ccc(C(=O)N2CC=C(c3ccccc3)CC2)cc1S(=O)(=O)N1CCOCC1,–,·,82.5,·,·,–
CN(C)/C=C1\C=C2C(=O)c3ccccc3N2C1=O,–,75.5,–,–,–,·
O=C(COC(=O)C12CC3CC(CC(Br)(C3)C1)C2)Nc1c(F)cccc1F,·,–,–,–,-26.6,–
C[C@@H]1CCCCO[C@@H](CN(C)Cc2ccncc2)[C@@H](C)CN([C@H](C)CO)C(=O)c2cc(NC(=O)CCCN(C)C)ccc2O1,–,–,–,–,–,–
Cc1ccc(S(=O)(=O)Nc2ccc3c(c2)C(=O)N([C@H](C)CO)C[C@@H](C)[C@@H](CN(C)C(=O)CCCN(C)C)OCCCC[C@@H](C)O3)cc1,–,–,·,–,–,–
Clc1ccccc1Cn1nnc(-c2ccccc2)n1,–,–,·,–,–,·
CCOC(=O)C1=CNS(=O)(=O)NC1CCc1ccccc1 (centres undefined),·,–,–,–,-22,–
O=C(NCc1ccc(F)cc1)c1ccccc1OCc1ccccc1,–,–,–,–,-38,–
CN1C(=O)c2cc(NC(=O)c3cscn3)ccc2OC[C@@H]2O[C@@H](CC(=O)NCC3CC3)CC[C@@H]21,–,·,–,·,–,–
O=S(=O)(NCCc1ccncc1)c1ccc(Br)cc1,·,·,–,·,·,–
Cc1cc(NC(=O)Nc2cc(C)nn2-c2ccccc2)n(-c2ccccc2)n1,–,·,–,·,·,–
CCOC(=O)c1[nH]c2ccc(OC)cc2c1NC(=O)CCN1CCCC(C)C1 (centres undefined),–,·,145,·,·,–
COc1ccc(S(=O)(=O)N2c3ccccc3OCC2C)cc1 (centres undefined),–,–,·,–,–,·
CCN(CC)S(=O)(=O)c1ccc(C(=O)N2CCc3ccccc32)cc1,–,–,–,16,–,·
COc1cc(Cl)ccc1NC(=O)COc1ccccc1C(=O)N1CCN(c2ccc(O)cc2)CC1,–,·,122,·,·,–
C[C@H]1CN([C@@H](C)CO)C(=O)c2cc(C#CC3(O)CCCC3)cnc2O[C@@H]1CN(C)Cc1cccnc1,–,–,–,–,–,101
C[C@H](CO)N1C[C@H](C)[C@H](CN(C)Cc2ccc(C(F)(F)F)cc2)Oc2c(NC(=O)Nc3cccc4ccccc34)cccc2C1=O,–,–,81,–,–,–
SMILES,PGC1a acetyl inh,S100A4 MyoIIA,Statin myotox sup,SIRT5 block,Ecoli rRNA inh,Cneo AK release
Cn1c(-c2sc3cc(C(F)(F)F)cnc3c2-c2cccnc2)n[nH]c1=S,–,·,139,·,·,–
CC(=O)N1CCN(S(=O)(=O)c2cccc(C(=O)NCc3ccc(F)cc3)c2)CC1,–,–,77,–,–,–
COc1ccc(S(=O)(=O)Nc2ccc3c(c2)CC(=O)N([C@H](C)CO)C[C@H](C)[C@H](CN(C)Cc2ccncc2)O3)cc1,–,–,–,–,–,–
CCCc1cc(-c2n[nH]c(=S)n2CC(C)C)cs1,·,–,·,–,–,·
CCC(=O)Nc1ccc2c(c1)OC[C@H](C)N(C(=O)CC)C[C@@H](C)[C@H](OC)CN(C)C2=O,–,·,–,·,–,·
COc1cc2c(cc1OC)CN(C(=O)/C=C/c1ccccc1[N+](=O)[O-])CC2,·,–,–,–,–,–
O=C1C2C3C=CC(C3)C2C(=O)N1c1ccncc1 (centres undefined),–,·,–,·,·,–
Cc1ccc(NC(=O)C2CCN(C(=O)c3ccco3)CC2)cc1C,–,–,–,79,–,–
Cc1cc([N+](=O)[O-])nn1CC(=O)N/N=C/c1ccccc1F,–,–,·,–,–,·
CCC(=O)N(C)C[C@@H]1Oc2ncc(C#CC(C)(C)O)cc2C(=O)N([C@@H](C)CO)C[C@H]1C,–,–,–,–,–,–
Cc1ccc(-c2ccc(=O)n(CC(=O)Nc3ccc4c(c3)OCCO4)n2)cc1,–,–,·,20,–,·
COCC(=O)N1CC2(CN[C@H](CO)c3c2c2ccc(OC)cc2n3C)C1,–,·,·,·,–,·
